Screens (PubChem)
An excerpt weighted towards active compounds, which were near 3.5% of everything screened.
RGS4 inh – RGS4 inhibitors, primary screen, cell-based, HEK293 M3R inducible RGS4, calcium flux; Regulator of G-protein signaling 4 (Homo sapiens), P49798; Fluo-4 calcium flux; hits give high values; triggered by carbachol at its EC20; B-score at 10 µM; 0.45% of 310,000 active;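 active = B-score, a plate-corrected calcium signal, over three deviations above library mean, with baseline fluorescence within five deviations of library mean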;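 note: RGS4 expression induced by doxycycline in cells with stable M3 receptor; B-score is computed from the integrated fluorescence ratio over baseline after carbachol; higher B-score means a larger calcium signal and so more RGS4 inhibition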
Target sequence (P49798 whole entry, looked up): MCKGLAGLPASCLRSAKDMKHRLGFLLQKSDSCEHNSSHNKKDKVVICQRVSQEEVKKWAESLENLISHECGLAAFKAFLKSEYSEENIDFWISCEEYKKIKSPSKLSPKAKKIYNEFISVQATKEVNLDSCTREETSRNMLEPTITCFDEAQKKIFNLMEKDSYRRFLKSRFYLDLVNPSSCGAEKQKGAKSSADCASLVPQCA
RGS4 act – RGS4 potentiators or activators, primary screen, cell-based, HEK293 M3R inducible RGS4, calcium flux | carbachol calcium flux Fluo4; hits give low values | B-score at 10 µM | 0.92% of 310,000 active;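 active = B-score of the integrated calcium signal more than 4 SD below the library mean, with starting fluorescence not abnormally high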;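 note: negative B-score means reduced calcium response which marks RGS4 activation or potentiation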
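Reagent: ECmax carbachol challenge; Test system: M3R-expressing HEK293 line, RGS4 induced by doxycycline; Schedule: overnight RGS4 induction, 30 min dye load 37 °C, 20 min compound RT; Detection: calcium dye Fluo4 fluorescence; Read-out: Agonist-evoked peak-minus-minimum fluorescence over baseline, integrated ratio, B score.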
MrgX1 ag – agonists of human MrgX1 receptor, primary screen, HEK293 cells, Fluo-4 calcium flux. Mas-related G-protein coupled receptor member X1 (Homo sapiens), Q96LB2. Fluo-4 calcium fluorescence, agonist mode; hits give high values. B-score at 10 µM. 0.44% of 310,000 active. AID 588627, 2011;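 active = calcium response B-score plate-corrected fluorescence ratio at least 3 library SD, with starting fluorescence B-score inside 5 SD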
Target sequence (Q96LB2 whole entry, looked up): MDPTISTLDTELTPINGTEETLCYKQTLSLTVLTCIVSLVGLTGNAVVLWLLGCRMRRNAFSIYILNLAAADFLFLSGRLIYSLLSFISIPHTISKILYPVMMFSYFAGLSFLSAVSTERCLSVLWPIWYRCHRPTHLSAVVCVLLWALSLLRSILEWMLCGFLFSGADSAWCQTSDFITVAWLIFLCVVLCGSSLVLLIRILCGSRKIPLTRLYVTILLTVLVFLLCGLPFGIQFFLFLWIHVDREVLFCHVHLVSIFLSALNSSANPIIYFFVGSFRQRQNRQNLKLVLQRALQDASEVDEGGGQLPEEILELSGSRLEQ
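Test system: Stable human MrgX1 HEK293 cell line | Schedule: Overnight plating before 1 h dye loading | Read-out basis: Baseline-normalised fluorescence change ratio, B-scored | Detection: Kinetic calcium dye fluorescence, Fluo-4 NW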
MrgX1 antagonist – antagonists of human MrgX1 receptor, primary screen, HEK293 cells, Fluo-4 calcium flux. Mas-related G-protein coupled receptor member X1 (Homo sapiens), Q96LB2. BAM8-22 antagonism; hits give low values. B-score at 10 µM. 1.3% of 310,000 active;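 active = calcium-response B-score plate-corrected more than 3 library SD below zero, starting fluorescence within 5 deviations, no agonist response on first addition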;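 note: peak minus trough fluorescence over baseline after final BAM8-22 challenge near maximal dose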
MrgX1 allo act – positive allosteric modulators of MrgX1, primary screen, HEK293 cells, Fluo-4 calcium flux; Mas-related G-protein coupled receptor member X1 (Homo sapiens), Q96LB2; FDSS; hits give high values; B-score at 10 µM; 0.63% of 310,000 active; AID 588675, 2011;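 active = plate-corrected calcium response at least 3 library SD above typical, normal starting fluorescence, not activating the receptor alone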;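 note: compound read alongside a low EC10 to EC30 dose of BAM8-22 agonist; peak minus trough fluorescence over baseline measured at the second addition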
RGS4 inh valid – enhanced carbachol calcium response, M3R/RGS4 cells, RGS4 inhibitor project, cell-based, validation screen, HEK293 M3R/RGS4, calcium flux; shares compounds with RGS4 inh; carbachol calcium Fluo-4 fluorescence; carbachol added at its EC20; 0 = buffer wells, 100 = carbachol control; calcium response, % at 10 µM; 65% of 1,700 active; AID 492999, 2010;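 active = duplicate-averaged calcium response above the buffer-only control mean plus 5 SD of those controls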;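 note: integrated fluorescence ratio F max minus min over baseline F0; higher response in RGS4-induced cells means RGS4 inhibition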
RGS4 uninduced – carbachol calcium response in non-induced M3R cells, confirmation, counter-screen for RGS4 inhibitor project, cell-based, HEK293 M3R; 20% of 1,900 active; activity (percent), % at 10 µM; carbachol calcium Fluo-4; submaximal (EC20) carbachol stimulus; buffer wells 0%, carbachol control wells 100%; shares compounds with RGS4 inh; call rule not given here;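 note: RGS4 induction absent so cells express M3R without RGS4; higher means more calcium signal and flags a non-specific hit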
M3R basal Ca ctr – second counter-screen for RGS4 inhibitors: non-induced cells without carbachol; shares compounds with RGS4 inh; HEK293 M3R/RGS4 non-induced, Fluo-4 calcium, no carbachol; normalised: buffer wells 0%, carbachol wells 100%; calcium response (agonist-mode artifact), % at 10 µM; 22% of 1,900 active;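 active = duplicate-averaged calcium rise in uninduced cells above buffer wells' mean plus 5 SD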
Each line names hits and unclear results; the compound was inactive in the other large screens (follow-up assays come after a bar, where shown).

COc1ccc(NC(=S)N2CCCC2)c(OC)c1	none
COc1ccccc1/C=C/C=N/n1c(-c2ccccn2)n[nH]c1=S	none
CCOC(=O)N1CCN(Cc2cn[nH]c2-c2ccc(-c3ccccc3)cc2)CC1	RGS4 inh 6.4 | RGS4 inh valid 5.5% | RGS4 uninduced inactive | M3R basal Ca ctr inactive
Cc1ccc(CN2CCN(Cc3ccccc3)C(CCO)C2)s1 (configuration not stated)	none
COc1ccc(-c2cc3c(=O)n(CC(=O)N4CCN(C)CC4)ncn3n2)cc1	none
COc1cc(-c2nc3cc(C)ccn3c2NC2CCCCC2)ccc1-c1ccc(C(C)=O)cc1	none
COc1ccccc1CN=C1NC(=O)C(CC(=O)Nc2ccc(C(C)=O)cc2)S1 (configuration not stated)	none | RGS4 inh valid inactive | RGS4 uninduced inactive | M3R basal Ca ctr inactive
Cc1ccc(NCC(=O)N/N=C/c2ccc(-c3cccc(C(F)(F)F)c3)o2)cc1	RGS4 inh 28 | RGS4 inh valid 62% | RGS4 uninduced 37% | M3R basal Ca ctr inactive
O=C(CC1Nc2cccc3cccc(c23)NC1=O)Nc1ccccc1 (configuration not stated)	none | RGS4 uninduced inactive | M3R basal Ca ctr inactive
O=C(NCc1ccccn1)C(=O)NCC1OCCCN1S(=O)(=O)c1cc(F)ccc1F (configuration not stated)	none
CN(C)CCN(Cc1ccccc1)c1ccnc(N(C)C)c1C#N	none
CCOC(=O)C1=C(CC)Nc2ccccc2N=C1NC(=O)CCNC(C)=O	none
O=C(O)COc1ccccc1/C=N/NC(=O)CSc1nnc(SCc2cccc3ccccc23)s1	none
CCN(CC)CCN1C(=O)C(O)=C(C(=O)c2cc3cccc(OC)c3o2)C1c1ccc(F)cc1 (configuration not stated)	none
CCCCc1c(O)c2cccc3c2n(c1=O)CCC3	none
C1N2CN3CN1CN(C2)C3	none (no result: RGS4 inh, RGS4 act)
COc1ccc(NC(=O)c2nc[nH]c2C(=O)N[C@H](C)c2ccccc2)cc1	RGS4 inh 7.6 | RGS4 inh valid 18% | RGS4 uninduced inactive | M3R basal Ca ctr inactive
COc1cc(OC)cc(-c2cc(N)n(S(=O)(=O)c3cccc4nsnc34)n2)c1	RGS4 inh 4.8 | RGS4 inh valid 8.0% | RGS4 uninduced inactive | M3R basal Ca ctr inactive
O=C(N/N=C/c1ccc(O)cc1)c1[nH]c2ccc(Br)cc2c1-c1ccccc1	none
O=C(Nc1ccc2c(c1)OCCO2)c1cccnc1Oc1ccc(Cl)cc1	none | RGS4 inh valid inactive | RGS4 uninduced inactive | M3R basal Ca ctr inactive
CCCCC1=CC2=C(c3ccco3)C(=O)C(C)(OC(=O)c3ccc(OC)cc3)C(=O)C2=CN1Cc1ccco1 (configuration not stated)	MrgX1 antagonist -4.6 | RGS4 inh valid inactive | RGS4 uninduced inactive | M3R basal Ca ctr inactive
Cc1ccc(C)c(N(C(=O)c2ccco2)C(C(=O)NC2CCCC2)c2ccco2)c1 (configuration not stated)	none
COc1cc([N+](=O)[O-])cc(/C=N/NC(=O)c2cc(C)nc3ccccc23)c1O	none
